Screening data as filed in PubChem BioAssay.
MEKK3 PB1 HTS – MEKK3-MEK5 PB1 interaction, increase or decrease | Q99759 | bead-based flow cytometry, Alexa488-MEK5 binding to MEKK3; actives lie on both sides; 0 = blocked by unlabeled MEK5, 100 = vehicle | binding response (% of control), % at 10 µM | 1.4% of 290,000 active | AID 1529;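 active = binding response more than 3 SD above or below the average of its plate-row segment, actives on both sides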;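 note: Alexa488 bead fluorescence after subtracting the streptavidin-only scavenger bead signal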
Apaf-1 inh – blocks human Apaf-1 apoptosome activity; reconstituted apoptosome caspase-3 activity, DEVD-Rh110 fluorescence; inhibition, % at 20 µM; 0.71% of 330,000 active; O14727; AID 489030; active = inhibition of at least 40% at 20 µM;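 note: plate controls were DMSO wells for no effect and DEVD-CHO caspase inhibitor wells for full effect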
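System – cell-free apoptosome with Apaf-1, procaspase-3 and caspase-9 · Buffer or medium – pH 7.5 Hepes buffer with CHAPS, BSA, DTT · Also added – cytochrome c with DEVD-Rh110 · Times – 30 min compound preincubation, 50 min activation, room temperature · Technique – Rh110 fluorescence intensity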
DSG3 Ab inh – blocks pemphigus antibody binding to human desmoglein-3 | binding (percent of control), % at 10 µM | 0.48% of 310,000 active | P32926 | DSG3-coupled beads, scFv-anti-DSG3-GFP binding, flow cytometry; stronger effect = lower value;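 active = binding more than 3 SD below its plate's average and above zero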;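 note: hits lower antibody fragment binding to DSG3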
UBC13 polyUb – inhibitors of human UBC13 polyubiquitin chain formation; 0.47% of 330,000 active; AID 485273; TR-FRET; P61088; inhibition, % at 20 µM; in the data active = inhibition above about 45%, passing the limit was not always enough
Target sequence (P61088 whole entry, looked up): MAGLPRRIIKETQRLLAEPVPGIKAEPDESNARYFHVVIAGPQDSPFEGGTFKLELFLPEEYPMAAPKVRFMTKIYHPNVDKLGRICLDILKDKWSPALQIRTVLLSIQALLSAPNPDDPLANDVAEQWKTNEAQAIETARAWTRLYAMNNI
MEKK2 WT-MEK5 – raises or lowers MEK5 binding to wildtype human MEKK2 PB1 domain; AID 1531; bead flow cytometry, Alexa488-MEK5 binding to MEKK2 WT; actives lie on both sides; binding response (% of control), % at 10 µM; Q9Y2U5; 1.1% of 290,000 active; in the data active = binding response below about 67% or above about 130%
MEKK2 mut-MEK5 – signal of MEK5 binding to mutant human MEKK2 PB1 domain. bead flow cytometry, Alexa488-MEK5 binding to MEKK2 mutant. percent response, % at 10 µM. 0.35% of 290,000 active; in the data active = percent response above about 24%, passing the limit was not always enough
MEKK2wt confirm – raises or lowers MEK5 binding to wildtype human MEKK2, retest; shares compounds with MEKK3 PB1 HTS; bead flow cytometry, Alexa488-MEK5 binding to MEKK2 WT; actives lie on both sides; binding response (% of control), % at 10 µM; 2.4% of 5,900 active; in the data active = binding response below about 16% or above about 210%; inactive = in between
MEKK2mut-MEK5 – signal of MEK5 binding to mutant human MEKK2, retest | 2% of 5,900 active | shares compounds with MEKK3 PB1 HTS | percent response, % at 10 µM | bead flow cytometry, Alexa488-MEK5 binding to MEKK2 mutant; in the data active = percent response mostly above about 71%, no sharp cut-off; inactive = mostly below about 38%;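 note: higher means compound restores mutant binding toward wildtype level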
MEKK3 confirm – confirmation of inhibitors of MEK5 binding to human MEKK3 | shares compounds with MEKK3 PB1 HTS | bead flow cytometry, Alexa488-MEK5 binding to MEKK3; stronger effect = lower value | binding response (% of control), % at 10 µM | 1.8% of 5,900 active;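 active = binding response below 72% of control, or above a set upper limit, though filed actives all read lower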;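 note: 100% = DMSO only wells and 0% = binding blocked by excess unlabeled MEK5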
Casp3 counter – inhibits human caspase-3 in UBC13 counter-screen; AID 488856; inhibition, % at 20 µM; 4% of 1,400 active; shares compounds with UBC13 polyUb; Recombinant caspase-3, Caspase-Glo 3/7 luminescence, 60 min;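 active = mean inhibition across replicates above about 26%, limit read from the data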;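 note: plate controls were DMSO with caspase-3 for no effect and DMSO wells lacking enzyme for full effect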
Target sequence (P42574 whole entry, looked up): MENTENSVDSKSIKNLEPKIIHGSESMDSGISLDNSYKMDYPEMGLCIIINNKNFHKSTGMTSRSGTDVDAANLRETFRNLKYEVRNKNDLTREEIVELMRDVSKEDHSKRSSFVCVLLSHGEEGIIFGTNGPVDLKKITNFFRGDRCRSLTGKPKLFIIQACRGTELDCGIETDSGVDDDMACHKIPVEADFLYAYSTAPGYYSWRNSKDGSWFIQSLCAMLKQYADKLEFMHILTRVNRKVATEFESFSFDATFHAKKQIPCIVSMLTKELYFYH
UBC13 confirm – human UBC13 polyubiquitin inhibition, confirmed; shares compounds with UBC13 polyUb; 68% of 1,400 active; inhibition, % at 10 µM; UBC13 polyubiquitination, TR-FRET, biochemical; in the data active = inhibition above about 45%
Starred values were filed as active, the others as inactive; ? = inconclusive; nt = not tested or not shown; [ ] = another dose, or the depositor's remark. The list is not random: actives were taken first. Their share in the collection is about 3.2%.

SMILES	MEKK3 PB1 HTS	Apaf-1 inh	DSG3 Ab inh	UBC13 polyUb	MEKK2 WT-MEK5	MEKK2 mut-MEK5	MEKK2wt confirm	MEKK2mut-MEK5	MEKK3 confirm	Casp3 counter	UBC13 confirm
CC[C@H](C)Cc1cn([C@@H](CCCCNC(=O)OC(C)(C)C)C(=O)NCCCCCCCCCCC(=O)N2CCN(C(=O)OC(C)(C)C)CC2)nn1	nt	27	103	-26	nt	nt	nt	nt	nt	nt	nt
COc1ccc(CNC(=O)[C@@H](NC(=O)C2CCN(C(=O)[C@@H](N)CCSC)CC2)C(C)C)cc1	99	0	105	-11	98	1	nt	nt	nt	nt	nt
CC(C)(C)c1cc(NCCCn2ccnc2)n2ncc(-c3ccccc3)c2n1	110	31	94	61*	145*	34	140	23	102	0	55*
O=C1NC(=O)C(c2ccccc2)N1 (stereo unspecified)	nt	nt	88	nt	nt	nt	nt	nt	nt	nt	nt
C#CCOCCOCCOCCNc1nc(N2CCN(C(=O)[C@H]([C@@H](C)CC)n3cc([C@@H](N)Cc4ccc(O)cc4)nn3)CC2)nc(N2CCN(C(=O)[C@H]([C@@H](C)CC)n3cc([C@@H](N)Cc4ccc(O)cc4)nn3)CC2)n1	108	30	107	54*	151*	31	136	15	104	-3	40
COC(=O)c1cn(-c2ccccc2)nc1-c1ccc(OC)cc1	100	-5	91	4	99	2	nt	nt	nt	nt	nt
COc1ccc(-c2noc(CCC(=O)NCC3CCN(Cc4cccc(C)c4)CC3)n2)cc1	116	6	93	54*	143*	39*	118	17	101	3	49*
O=C(NCCCN1CCCC1)c1ccc(Cn2c(=S)[nH]c3ccc(Br)cc3c2=O)cc1	105	16	nt	48*	144*	25	119	7	97	12	?
CCN(CC(=O)Nc1ccc(NC(C)=O)cc1)C(=O)C1CC1	nt	nt	106	nt	nt	nt	nt	nt	nt	nt	nt
CCCOc1ccc(/C=N/NC(=O)CSCc2ccc([N+](=O)[O-])cc2)cc1OCC	135*	13	88	90*	106	1	104	8	106	-4	93*
O=C(Cn1nc(CNc2ccc(Br)cc2)[n+]2c1CCCCC2)c1ccc([N+](=O)[O-])cc1	103	25	110	52*	146*	33	132	19	96	0	46*
CCCOc1ccc(C(=O)N/N=C/c2c[nH]c3ccc(Br)cc23)cc1	102	25	103	24	99	1	nt	nt	nt	nt	nt
C#CCOCCOCCOCCNc1nc(N2CCN(C(=O)[C@H](CCCCN)n3cc([C@@H](N)C(C)CC)nn3)CC2)nc(N2CCN(C(=O)[C@H](CCCCN)n3cc([C@@H](N)CC(C)C)nn3)CC2)n1 (stereo partly specified)	111	-16	115	105*	180*	60*	173	47	109	3	112*
